Test results reported in ChEMBL document CHEMBL4715736, “Identification of anticancer agents based on the thieno[2,3-b]pyridine and 1H-pyrazole molecular scaffolds” (2016).

What was measured:
Type in all cases: functional
[1] = tested on: HCC 2998; experiment: Growth inhibition of human HCC 2998 cells assessed as cell growth at 100 uM incubated for 48 hrs by sulforhodamine B assay relative to control; conditions: read-out: Activity
Procedure, shortened: (§1)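 NCI Developmental Therapeutics Program NCI60 panel. Compounds that were active in the 10 µM one-dose screen went on to dose–response testing. Growth at each concentration is expressed relative to untreated control (100%). GI50 (concentration giving 50% of maximal inhibition of proliferation) and TGI (concentration giving total growth inhibition) were derived from the curves.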

[2] = tested on: UACC-257; experiment: Growth inhibition of human UACC-257 cells assessed as cell growth at 100 uM incubated for 48 hrs by sulforhodamine B assay relative to control; conditions: read-out: Activity
[3] = tested on: HCC 2998; experiment: Growth inhibition of human HCC 2998 cells incubated for 48 hrs by sulforhodamine B assay
[4] = tested on: SF-295; experiment: Growth inhibition of human SF-295 cells assessed as cell growth at 0.01 uM incubated for 48 hrs by sulforhodamine B assay relative to control; conditions: read-out: Activity
[5] = tested on: CAKI-1; experiment: Growth inhibition of human CAKI-1 cells assessed as cell growth at 100 uM incubated for 48 hrs by sulforhodamine B assay relative to control; conditions: read-out: Activity; procedure, shortened: as §1
[6] = tested on: UACC-257; experiment: Growth inhibition of human UACC-257 cells incubated for 48 hrs by sulforhodamine B assay
Procedure, shortened: (§2)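 NCI DTP 60-line human tumour panel. Dose-response curves were run only for ligands active in the initial 10 µM screen. GI50 (concentration giving 50% of maximal inhibition of proliferation) and TGI (concentration giving total growth inhibition) were derived from these curves.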

[7] = tested on: OVCAR-5; experiment: Growth inhibition of human OVCAR-5 cells assessed as cell growth at 100 uM incubated for 48 hrs by sulforhodamine B assay relative to control; conditions: read-out: Activity
[8] = tested on: MOLT-4; experiment: Growth inhibition of human MOLT-4 cells incubated for 48 hrs by sulforhodamine B assay
Procedure, shortened: (§3)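 NCI60 panel at the NCI Developmental Therapeutics Program. Only compounds active in the 10 µM screen went to dose-response testing. GI50, the concentration giving 50% of maximal inhibition of proliferation, and TGI, the concentration giving total growth inhibition, were derived from the dose-response curves.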

[9] = tested on: A498; experiment: Growth inhibition of human A498 cells assessed as cell growth at 100 uM incubated for 48 hrs by sulforhodamine B assay relative to control; conditions: read-out: Activity; procedure, shortened: as §1
[10] = tested on: SNB-75; experiment: Growth inhibition of human SNB-75 cells incubated for 48 hrs by sulforhodamine B assay; procedure, shortened: as §2
[11] = tested on: OVCAR-5; experiment: Growth inhibition of human OVCAR-5 cells assessed as cell growth at 0.1 uM incubated for 48 hrs by sulforhodamine B assay relative to control; conditions: read-out: Activity
[12] = tested on: A549; experiment: Growth inhibition of human A549/ATCC cells incubated for 48 hrs by sulforhodamine B assay; procedure, shortened: as §1
[13] = tested on: SK-MEL-5; experiment: Growth inhibition of human SK-MEL-5 cells assessed as cell growth at 0.1 uM incubated for 48 hrs by sulforhodamine B assay relative to control; conditions: read-out: Activity
[14] = tested on: RPMI-8226; experiment: Growth inhibition of human RPMI-8226 cells assessed as cell growth at 0.1 uM incubated for 48 hrs by sulforhodamine B assay relative to control; conditions: read-out: Activity
[15] = tested on: MDA-MB-468; experiment: Growth inhibition of human MDA-MB-468 cells assessed as cell growth at 0.01 uM incubated for 48 hrs by sulforhodamine B assay relative to control; conditions: read-out: Activity
[16] = tested on: ACHN; experiment: Growth inhibition of human ACHN cells assessed as cell growth at 1 uM incubated for 48 hrs by sulforhodamine B assay relative to control; conditions: read-out: Activity
[17] = tested on: SR; experiment: Growth inhibition of human SR cells assessed as cell growth at 0.1 uM incubated for 48 hrs by sulforhodamine B assay relative to control; conditions: read-out: Activity
[18] = tested on: TK-10; experiment: Growth inhibition of human TK-10 cells assessed as cell growth at 0.1 uM incubated for 48 hrs by sulforhodamine B assay relative to control; conditions: read-out: Activity
[19] = tested on: MCF7; experiment: Growth inhibition of human MCF7 cells incubated for 48 hrs by sulforhodamine B assay; procedure, shortened: as §3
[20] = tested on: KM12; experiment: Growth inhibition of human KM12 cells assessed as cell growth at 0.1 uM incubated for 48 hrs by sulforhodamine B assay relative to control; conditions: read-out: Activity
[21] = tested on: HCT-15; experiment: Growth inhibition of human HCT-15 cells incubated for 48 hrs by sulforhodamine B assay; procedure, shortened: as §3
[22] = tested on: MCF7; experiment: Growth inhibition of human MCF7 cells assessed as cell growth at 1 uM incubated for 48 hrs by sulforhodamine B assay relative to control; conditions: read-out: Activity
[23] = tested on: SR; experiment: Growth inhibition of human SR cells assessed as cell growth at 0.01 uM incubated for 48 hrs by sulforhodamine B assay relative to control; conditions: read-out: Activity
[24] = tested on: NCI-H226; experiment: Growth inhibition of human NCI-H226 cells incubated for 48 hrs by sulforhodamine B assay; procedure, shortened: as §3
[25] = tested on: HOP-92; experiment: Growth inhibition of human HOP-92 cells assessed as cell growth at 0.1 uM incubated for 48 hrs by sulforhodamine B assay relative to control; conditions: read-out: Activity
[26] = tested on: Hs-578T; experiment: Growth inhibition of human Hs-578T cells incubated for 48 hrs by sulforhodamine B assay; procedure, shortened: as §3
[27] = tested on: SNB-75; experiment: Growth inhibition of human SNB-75 cells assessed as cell growth at 100 uM incubated for 48 hrs by sulforhodamine B assay relative to control; conditions: read-out: Activity
[28] = tested on: Malme-3M; experiment: Growth inhibition of human Malme-3M cells assessed as cell growth at 0.1 uM incubated for 48 hrs by sulforhodamine B assay relative to control; conditions: read-out: Activity
[29] = tested on: HOP-62; experiment: Growth inhibition of human HOP-62 cells assessed as cell growth at 1 uM incubated for 48 hrs by sulforhodamine B assay relative to control; conditions: read-out: Activity
[30] = tested on: MDA-MB-231; experiment: Growth inhibition of human MDA-MB-231 cells assessed as cell growth at 100 uM incubated for 48 hrs by sulforhodamine B assay relative to control; conditions: read-out: Activity
[31] = tested on: A498; experiment: Growth inhibition of human A498 cells incubated for 48 hrs by sulforhodamine B assay; procedure, shortened: as §1
[32] = tested on: 786-0; experiment: Growth inhibition of human 786-0 cells assessed as cell growth at 0.01 uM incubated for 48 hrs by sulforhodamine B assay relative to control; conditions: read-out: Activity; procedure, shortened: as §1
[33] = tested on: MDA-MB-231; experiment: Growth inhibition of human MDA-MB-231 cells incubated for 48 hrs by sulforhodamine B assay; procedure, shortened: as §3
[34] = read-out: LC50 (the source's name)

## CCc1ccccc1NC(=O)c1sc2nc3c(cc2c1N)C(=O)CCC3
[1]
  growth at 100 µM: 3%
[2]
  growth at 100 µM: 25%
[3]
  GI50: 1.43 µM
  TGI: > 100 µM
[3]; [34]
  CC50: > 100 µM
[4]
  growth at 0.01 µM: 86%
[5]
  growth at 100 µM: 35%
[6]
  GI50: 19.9 µM
  LC50 (concentration killing 50% of cells): > 100 µM
  TGI: > 100 µM
[7]
  growth at 100 µM: 7%
[8]
  GI50: 0.529 µM
  TGI: > 100 µM
[8]; [34]
  CC50: > 100 µM
[9]
  growth at 100 µM: -10%
[10]
  GI50: 0.193 µM
  LC50: > 100 µM
  TGI: 55.1 µM
[11]
  growth at 0.1 µM: 83%
[12]
  GI50: 0.595 µM
  TGI: > 100 µM
[12]; [34]
  CC50: > 100 µM
[13]
  growth at 0.1 µM: 82%
[14]
  growth at 0.1 µM: 96%
[15]
  growth at 0.01 µM: 91%
[16]
  growth at 1 µM: 43%
[17]
  growth at 0.1 µM: 96%
[18]
  growth at 0.1 µM: 97%
[19]
  GI50: 0.312 µM
  TGI: > 100 µM
[19]; [34]
  CC50: > 100 µM
[20]
  growth at 0.1 µM: 92%
[21]
  GI50: 0.349 µM
  LC50: > 100 µM
  TGI: > 100 µM
[22]
  growth at 1 µM: 17%
[23]
  growth at 0.01 µM: 100%
[24]
  GI50: 20.1 µM
  TGI: > 100 µM
[24]; [34]
  CC50: > 100 µM
[25]
  growth at 0.1 µM: 69%
[26]
  GI50: 0.302 µM
  TGI: > 100 µM
[26]; [34]
  CC50: > 100 µM
[27]
  growth at 100 µM: -19%
[28]
  growth at 0.1 µM: 84%
[29]
  growth at 1 µM: 33%
[30]
  growth at 100 µM: 4%
[31]
  GI50: 0.18 µM
  TGI: 4 µM
[31]; [34]
  CC50: > 100 µM
[32]
  growth at 0.01 µM: 90%
[33]
  GI50: 1.25 µM
  TGI: > 100 µM
[33]; [34]
  CC50: > 100 µM
